Data published in PMC8501901 (Proceedings of the National Academy of Sciences of the …, 2021).
Where a SMILES comes first, the peptide text is derived from it. Where no end group is shown, it is not given here. The star is where a group is joined. Myristoyl = CCCCCCCCCCCCCC(=O)*

Legend:
[1] = test system: MCF-7 breast cancer cells; experiment: Cell viability; assay type: cell-based, human; settings: XTT; peptide concentration 10 μM; three independent experiments
How it was run: (§1)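 Cells seeded at 5 × 10^3/well and grown 16 to 24 h. N-terminally myristoylated peptides were added in serum-free medium for 4 h, then serum was replenished for 24 h. XTT absorbance was read and converted to cell number with a per-line standard curve (1.25 to 20 × 10^3 cells plated, assayed after 24 h). At least three repeats, each in triplicate.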

[2] = test system: MDA-MB-231 breast cancer cells; experiment: Cell viability; assay type: cell-based, human; settings: XTT; peptide concentration 10 μM; three independent experiments
How it was run: as §1

[3] = test system: U251 MG glioblastoma cancer cells; experiment: Cell viability; assay type: cell-based, human; settings: XTT; peptide concentration 10 μM; three independent experiments
How it was run: as §1

PKC-η = experiment: Kinase assay with the peptide as substrate; assay type: biochemical; settings: γ-ATP
PKC-ε = experiment: Kinase assay with the peptide as substrate; assay type: biochemical; settings: γ-ATP
PKCη = PKCη (Homo sapiens, UniProt P24723); experiment: In vitro kinase assay, immunoprecipitated PKC, MBP substrate, γ-[32P]ATP; assay type: biochemical; settings: for inhibition of kinase activity of PKCη: even at 10 μΜ peptide, MBP substrate
How it was run: (§2)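 Novel PKC isoforms were HA-tagged, expressed in HEK-293T and pulled down with anti-HA beads (100 μg lysate). Reaction 30 min at 32 °C; 32P-MBP read by autoradiography and normalized via HA/MBP immunoblots. Means of three independent experiments.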

PKCδ = PKCδ (Homo sapiens, UniProt Q05655); experiment: as above; assay type: biochemical
How it was run: as §2

PKCθ = PKCθ (Homo sapiens, UniProt Q04759); experiment: as above; assay type: biochemical
How it was run: as §2

PKCε = target: T1, PKCε (Homo sapiens, UniProt Q02156); experiment: as above; assay type: biochemical
T1 sequence (Q02156 1-737): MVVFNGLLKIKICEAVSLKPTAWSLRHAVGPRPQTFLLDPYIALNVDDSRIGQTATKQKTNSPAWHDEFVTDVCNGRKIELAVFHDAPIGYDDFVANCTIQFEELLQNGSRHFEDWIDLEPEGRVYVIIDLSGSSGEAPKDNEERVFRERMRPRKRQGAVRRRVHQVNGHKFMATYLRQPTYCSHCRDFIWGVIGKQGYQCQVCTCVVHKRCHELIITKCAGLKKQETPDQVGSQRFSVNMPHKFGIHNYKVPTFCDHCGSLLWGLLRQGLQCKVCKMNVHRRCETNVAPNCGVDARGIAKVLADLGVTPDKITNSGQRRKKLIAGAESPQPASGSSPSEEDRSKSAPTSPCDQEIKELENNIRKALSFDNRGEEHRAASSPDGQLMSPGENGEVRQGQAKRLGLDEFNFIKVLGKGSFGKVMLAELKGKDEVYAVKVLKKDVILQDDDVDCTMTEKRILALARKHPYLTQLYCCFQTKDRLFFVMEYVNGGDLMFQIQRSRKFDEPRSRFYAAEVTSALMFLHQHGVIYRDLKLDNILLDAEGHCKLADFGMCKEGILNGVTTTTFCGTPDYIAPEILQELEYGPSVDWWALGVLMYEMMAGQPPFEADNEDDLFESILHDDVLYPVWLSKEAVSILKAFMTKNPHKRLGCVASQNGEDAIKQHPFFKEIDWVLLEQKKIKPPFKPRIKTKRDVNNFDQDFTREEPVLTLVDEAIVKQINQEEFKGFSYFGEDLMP
How it was run: as §2

PKC-α = experiment: In vitro kinase assay, immunoprecipitated PKC, MBP substrate, γ-[32P]ATP; assay type: biochemical; settings: PMA and CaCl2
How it was run: (§3)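 HA-tagged classical PKC was overexpressed in HEK-293T, and lysate (100 μg) was immunoprecipitated with immobilized anti-HA. Incubated 30 min, 32 °C. 32P-MBP detected by SDS-PAGE/autoradiography; HA and MBP then immunoblotted and band signals quantified.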

PKC-γ = experiment: as above; assay type: biochemical; settings: PMA and CaCl2
How it was run: as §3

PKC-ζ = experiment: In vitro kinase assay, immunoprecipitated PKC, MBP substrate, γ-[32P]ATP; assay type: biochemical
How it was run: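 Atypical isoform, HA-tagged and overexpressed in HEK-293T; anti-HA immunoprecipitate from 100 μg lysate. Autoradiography of 32P-MBP after SDS-PAGE, with anti-HA and anti-MBP immunoblots for quantification.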

[4] = test system: nontransformed MCF10A cells; experiment: Cell viability; assay type: cell-based, human; settings: XTT; peptide concentration 10 μM; three independent experiments
How it was run: as §1

MCF-7 cells [5] = experiment: Cell death with etoposide-induced DNA damage; assay type: cell-based, human; settings: uPEP2 2 μM followed by etoposide 50 μM for 48 h, means of at least three experiments
MCF-7 cells [6] = experiment: Western blot of DNA damage response markers and PKC-η after etoposide; assay type: cell-based, human; settings: peptide 2 μM, etoposide 50 μM
How it was run: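 MCF-7 treated with peptides (2 μM), then etoposide (50 μM). Lysed 30 min after etoposide addition, then Western blot with specific antibodies for phospho-γ-H2AX, Chk1, Chk2, ATM and ATR; Hsp90 and β-actin as loading controls. A non-myristoylated, cell-impermeant peptide served as control. Three independent experiments.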

[7] = test system: PKC-η (Ser675, Thr655) in MCF-7 cells; experiment: Western blot of PKC-η priming-site phosphorylation; assay type: cell-based, human; settings: peptide 10 μM for 4 h, with/without MG132 10 μM, immunoblot
MDA-MB-231 tumors [8] = experiment: MDA-MB-231 orthotopic breast cancer xenograft in NSG mice; assay type: in vivo
MDA-MB-231 tumors [9] = experiment: MDA-MB-231 orthotopic breast cancer xenograft in NOD-SCID mice; assay type: in vivo; settings: 10 mg/kg intratumor on alternate days; four mice
How it was run: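 Female 6–8-wk-old NOD-SCID mice received 4 × 10^6 MDA-MB-231-Luc cells in 100 μL PBS into the mammary fat pad. At ~100 mm3, mice were randomized to PBS, a non-myristoylated control peptide, or test peptide (10 mg/kg), given intratumorally on alternate days. Caliper measurements three times weekly; V = (W2 × L)/2. Endpoint at ~2,000 mm3.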

Chain of PKCη (P24723 whole entry, canonical isoform): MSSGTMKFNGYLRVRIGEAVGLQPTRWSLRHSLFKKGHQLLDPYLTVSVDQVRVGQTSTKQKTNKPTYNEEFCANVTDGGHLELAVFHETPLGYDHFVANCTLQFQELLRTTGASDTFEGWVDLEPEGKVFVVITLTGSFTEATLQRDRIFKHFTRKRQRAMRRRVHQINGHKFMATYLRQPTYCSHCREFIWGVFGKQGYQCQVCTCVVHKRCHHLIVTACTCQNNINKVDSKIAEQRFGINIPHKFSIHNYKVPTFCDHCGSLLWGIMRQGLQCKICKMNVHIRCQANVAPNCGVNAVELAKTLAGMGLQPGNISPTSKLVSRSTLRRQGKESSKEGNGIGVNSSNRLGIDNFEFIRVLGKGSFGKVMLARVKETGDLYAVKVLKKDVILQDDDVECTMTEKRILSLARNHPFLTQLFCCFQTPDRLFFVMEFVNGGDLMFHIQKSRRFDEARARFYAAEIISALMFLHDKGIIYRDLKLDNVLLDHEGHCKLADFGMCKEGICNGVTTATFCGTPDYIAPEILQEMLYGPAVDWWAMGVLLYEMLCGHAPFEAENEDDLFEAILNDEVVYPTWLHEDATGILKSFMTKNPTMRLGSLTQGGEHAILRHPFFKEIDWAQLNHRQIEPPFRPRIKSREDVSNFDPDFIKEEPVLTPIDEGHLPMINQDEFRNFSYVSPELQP
Chain of PKCθ (Q04759 whole entry): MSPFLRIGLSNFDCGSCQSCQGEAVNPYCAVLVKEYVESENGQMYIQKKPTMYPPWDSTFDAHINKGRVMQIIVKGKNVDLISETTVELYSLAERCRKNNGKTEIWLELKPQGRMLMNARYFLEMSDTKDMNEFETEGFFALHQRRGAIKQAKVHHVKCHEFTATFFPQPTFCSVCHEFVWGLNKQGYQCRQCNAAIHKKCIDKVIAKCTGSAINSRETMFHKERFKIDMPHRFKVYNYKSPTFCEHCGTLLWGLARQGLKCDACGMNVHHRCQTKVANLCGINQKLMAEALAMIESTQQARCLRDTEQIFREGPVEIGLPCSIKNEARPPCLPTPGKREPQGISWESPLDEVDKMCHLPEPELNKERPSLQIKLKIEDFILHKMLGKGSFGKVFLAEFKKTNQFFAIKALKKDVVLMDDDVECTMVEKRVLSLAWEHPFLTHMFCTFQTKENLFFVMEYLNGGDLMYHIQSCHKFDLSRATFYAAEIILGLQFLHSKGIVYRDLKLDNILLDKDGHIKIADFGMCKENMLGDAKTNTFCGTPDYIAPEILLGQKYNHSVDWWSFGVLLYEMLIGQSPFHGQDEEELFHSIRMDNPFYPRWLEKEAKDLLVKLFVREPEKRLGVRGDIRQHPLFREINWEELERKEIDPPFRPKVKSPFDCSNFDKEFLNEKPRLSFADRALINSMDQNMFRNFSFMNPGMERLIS
Chain of PKCδ (Q05655 whole entry): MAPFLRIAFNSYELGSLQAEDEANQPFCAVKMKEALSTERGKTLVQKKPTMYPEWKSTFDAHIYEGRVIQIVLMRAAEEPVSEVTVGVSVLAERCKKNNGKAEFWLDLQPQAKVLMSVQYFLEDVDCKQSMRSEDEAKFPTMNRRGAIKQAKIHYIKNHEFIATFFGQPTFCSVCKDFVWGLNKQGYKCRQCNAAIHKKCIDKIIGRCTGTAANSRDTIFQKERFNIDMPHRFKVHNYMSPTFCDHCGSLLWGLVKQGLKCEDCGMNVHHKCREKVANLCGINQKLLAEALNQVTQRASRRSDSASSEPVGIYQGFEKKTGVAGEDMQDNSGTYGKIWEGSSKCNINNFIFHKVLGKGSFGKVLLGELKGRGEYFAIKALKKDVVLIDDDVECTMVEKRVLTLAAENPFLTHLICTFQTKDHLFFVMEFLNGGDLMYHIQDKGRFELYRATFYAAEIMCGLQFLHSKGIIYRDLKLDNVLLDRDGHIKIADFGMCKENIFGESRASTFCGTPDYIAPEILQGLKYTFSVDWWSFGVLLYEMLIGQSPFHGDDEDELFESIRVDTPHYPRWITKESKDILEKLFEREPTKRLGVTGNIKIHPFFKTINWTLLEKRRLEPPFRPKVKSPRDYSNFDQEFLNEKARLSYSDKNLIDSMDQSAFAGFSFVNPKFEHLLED

Compound: Myristoyl-MLLHLSRGLA [uPEP2(18–26)]
- cell viability of MCF-7 [1]: less effective
- cell viability of MDA-MB-231 [2]: less effective
- cell viability of U251 MG [3]: less effective

Compound: Myr-MASRGS/TLRRCLSPGLPRLLHLSRGLA [uPEP2[A6S]]
- phosphorylation of the peptide as substrate of PKC-η (PKC-η): excellent substrate
- phosphorylation of the peptide as substrate of PKC-ε (PKC-ε): excellent substrate

Compound: CCCCCCCCCCCCCC(=O)N[C@@H](CCSC)C(=O)N[C@@H](C)C(=O)N[C@@H](CO)C(=O)N[C@@H](CCCNC(=N)N)C(=O)NCC(=O)N[C@@H](C)C(=O)N[C@@H](CC(C)C)C(=O)N[C@@H](CCCNC(=N)N)C(=O)N[C@@H](CCCNC(=N)N)C(=O)N[C@@H](CS)C(=O)N[C@@H](CC(C)C)C(=O)N[C@@H](CO)C(=O)N1CCC[C@H]1C(=O)NCC(=O)N[C@@H](CC(C)C)C(=O)N1CCC[C@H]1C(=O)N[C@@H](CCCNC(=N)N)C(=O)N[C@@H](CC(C)C)C(=O)N[C@@H](CC(C)C)C(=O)N[C@@H](Cc1c[nH]cn1)C(=O)N[C@@H](CC(C)C)C(=O)N[C@@H](CO)C(=O)N[C@@H](CCCNC(=N)N)C(=O)NCC(=O)N[C@@H](CC(C)C)C(=O)N[C@@H](C)C(N)=O [uPEP2] (Myristoyl-MASRGALRRCLSPGLPRLLHLSRGLA-NH2)
- IC50 (PKCη): ~2 µM
- IC50 (PKCδ): ~2 µM
- IC50 (PKCθ): ~2 µM
- IC50 (PKCε): ~2 µM
- effect on kinase activity of PKC-α (classical) (PKC-α): did not affect
- effect on kinase activity of PKC-γ (classical) (PKC-γ): did not affect
- effect on kinase activity of PKC-ζ (atypical) (PKC-ζ): did not affect
- cell viability of MCF-7 [1]: reduces cell viability
- cell viability of MDA-MB-231 [2]: reduces cell viability
- cell viability of U251 MG [3]: reduces cell viability
- cell viability of MCF10A [4]: did not affect
- cell death in the presence of both agents (uPEP2 and etoposide) (MCF-7 cells [5]): 95 to 100%
- PKC-η protein in etoposide-treated cells (MCF-7 cells [6]): enhanced degradation
- etoposide-promoted phosphorylation of ATM, ATR, Chk1 and Chk2 (MCF-7 cells [6]; lysis 30 min after etoposide): markedly decreased
- phosphorylation of γ-H2AX upon etoposide (MCF-7 cells [6]; lysis 30 min after etoposide): markedly increased
- phosphorylation of PKC-η priming sites Ser675 and Thr655 [7]: diminished
- breast tumor mass, NSG mice (MDA-MB-231 tumors [8]; 10 mg/kg intratumor on alternate days, five animals/group): significantly attenuates
- growth (volume) of MDA-MB-231 tumors in NSG mice (MDA-MB-231 tumors [8]; 10 mg/kg intratumor on alternate days, five mice/group): inhibited the growth
- expression levels of classical PKC-α, PKC-γ and atypical PKC-ζ in tumors (MDA-MB-231 tumors [8]; immunoblot of tumor extracts): not affected
- protein levels of novel PKC-η and PKC-ε in tumors (MDA-MB-231 tumors [8]; immunoblot of tumor extracts, NSG and NOD-SCID mice): lower protein levels
- phosphorylation of PKC substrates in tumors (MDA-MB-231 tumors [8]; phospho-(Ser) PKC substrate antibody, tumors grown in NSG or NOD-SCID mice): lower
- apoptosis in tumors (TUNEL assay) (MDA-MB-231 tumors [8]; tumor tissue slides at end of experiment): increased apoptosis
- growth (volume) of MDA-MB-231 tumors in NOD-SCID mice (MDA-MB-231 tumors [9]): inhibited the growth

Compound: Myristoyl-CLSPGLPRLLHLSRGLA [uPEP2(10–26)]
- inhibition of kinase activity of PKCη (PKCη): weak inhibitory effects

Compound: Myristoyl-MASRGALRRCLSPGLPR [uPEP2(1–17)]
- cell viability of MDA-MB-231 [2]: partial inhibition

Compound: Myristoyl-TRKRQRAMRRVHQING [η-PS, reference compound]
- inhibition of kinase activity of PKCη (PKCη): weak inhibitory effects
- cell viability of MCF-7 [1]: less effective
- cell viability of MDA-MB-231 [2]: less effective
- cell viability of U251 MG [3]: less effective
